Source: paper PMC11909274 (Nature Communications, 2025)

How the values were obtained:
[1] = system: CHP-212-R(mix) and resistant monoclonal sublines R1-R6 (heterozygous USP7 V517F); assay: Cell viability assay; conditions: for sensitivity of the resistant cells to other agents: SRB, 3 days exposure (Fig. 1d)
[2] = system: CHP-212.V517F.KI#1 and CHP-212.V517F.KI#2 cells; assay: Cell viability assay; format: cell-based, human; conditions: CHP-212 V517F knock-in vs WT
[3] = system: LNCaP V517F.KI#1 and V517F.KI#2 cells; assay: Cell viability assay; format: cell-based, human; conditions: LNCaP.V517F.KI vs WT
USP7_V517F^CD = USP7_V517F^CD (Homo sapiens, UniProt Q93009, V517F); assay: Ub-AMC in vitro enzyme assay; format: biochemical; conditions: 50 nM USP7_V517F^CD, up to 0.5 μM USP7-797 or 1 μM FT671
V517F^CD = V517F^CD (Homo sapiens, UniProt Q93009, V517F); assay: Isothermal titration calorimetry; format: binding; conditions: ITC, compared to the control groups (WT)
V517G^CD = V517G^CD (Homo sapiens, UniProt Q93009, V517G); assay: Isothermal titration calorimetry; format: binding; conditions: ITC, USP7_V517G^CD
Summary of the method: (§1)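 His-tagged USP7 catalytic-domain mutants were expressed from pET28 in E. coli BL21(DE3), induced with 0.5 mM IPTG overnight at 17 °C, then purified by Ni–NTA and desalting. Protein was titrated with test compound on a MicroCal PEAQ-ITC at 25 °C, using an initial 0.5 μL injection then 20 injections of 2 μL. Kd came from a single-site binding model fit.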

V517A^CD = V517A^CD (Homo sapiens, UniProt Q93009, V517A); assay: Isothermal titration calorimetry; format: binding; conditions: ITC
Summary of the method: as §1

V517I^CD = V517I^CD (Homo sapiens, UniProt Q93009, V517I); assay: Isothermal titration calorimetry; format: binding; conditions: ITC
Summary of the method: as §1

V517Y^CD = V517Y^CD (Homo sapiens, UniProt Q93009, V517Y); assay: Isothermal titration calorimetry; format: binding; conditions: ITC, USP7_V517Y^CD
Summary of the method: as §1

CHP-212 R(mix) cells = assay: Cell cycle distribution by flow cytometry; format: cell-based, human; conditions: 24 h treatment
[4] = system: c-caspase-3, c-caspase-7, c-PARP, p53, p21, Rad18, DNMT1, UHRF1 in CHP-212 resistant variants; format: cell-based, human; conditions: resistant variants relative to the parent cells, 48 h, Western blotting
Summary of the method: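 CHP-212 parental and resistant cells were treated with test compound, 48 h for caspase-3/-7, cleaved caspases and PARP1, or 24 h for p53, p21, Rad18, DNMT1 and UHRF1. Lysis was in SDS buffer (50 mM Tris-HCl pH 6.8, 2% SDS, 100 mM DTT) with 15 min boiling, followed by SDS-PAGE on 7.5–12.5% gels. Primary antibodies were used at 1:1000 with HRP secondaries. Blots were repeated three times.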

Capan-1.V517F.OE cells = conditions: Capan-1.V517F.OE vs WT.OE
[5] = system: USP4, USP8, USP9X, USP12, USP15, and USP34; conditions: cited from earlier work

Chain of USP7_V517F^CD (Q93009 208-560 V517F): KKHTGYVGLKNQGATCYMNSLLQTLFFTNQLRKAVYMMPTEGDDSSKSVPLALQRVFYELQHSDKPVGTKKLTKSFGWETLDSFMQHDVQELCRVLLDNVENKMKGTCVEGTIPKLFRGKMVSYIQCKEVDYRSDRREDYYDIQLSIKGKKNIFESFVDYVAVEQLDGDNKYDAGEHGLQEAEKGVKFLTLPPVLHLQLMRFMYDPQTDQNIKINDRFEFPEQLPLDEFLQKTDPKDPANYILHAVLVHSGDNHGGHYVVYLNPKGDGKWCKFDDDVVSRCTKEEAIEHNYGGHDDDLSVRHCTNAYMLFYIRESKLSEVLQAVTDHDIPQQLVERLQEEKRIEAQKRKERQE
Chain of V517F^CD (Q93009 208-560 V517F): as above
Chain of V517A^CD (Q93009 208-560 V517A): as the sequence (Q93009 208-560 V517F) above, with F310A counted along it
Chain of V517Y^CD (Q93009 208-560 V517Y): as the sequence (Q93009 208-560 V517F) above, with F310Y counted along it
Chain of V517I^CD (Q93009 208-560 V517I): as the sequence (Q93009 208-560 V517F) above, with F310I counted along it
Chain of V517G^CD (Q93009 208-560 V517G): as the sequence (Q93009 208-560 V517F) above, with F310G counted along it

## COc1cccc2c1C(=O)c1c(O)c3c(c(O)c1C2=O)C[C@@](O)(C(=O)CO)C[C@@H]3O[C@H]1C[C@H](N)[C@H](O)[C@H](C)O1 [Adriamycin]
[1]
  sensitivity of the resistant cells to other agents: maintained sensitivity

## O=C(C[C@@H](C(F)F)n1ccc(F)n1)N1CCC(O)(Cn2cnc3c(cnn3-c3ccc(F)cc3)c2=O)CC1 [FT671]
[2]
  sensitivity reduction: 88–106 fold
[3]
  sensitivity reduction: 121- to 146 fold
USP7_V517F^CD
  inhibition of V517F enzyme activity: failed to inhibit
V517F^CD
  fold decreased binding affinity of USP7_V517F: 67 fold
V517G^CD
  affinity compared to wild-type USP7: remain essentially unchanged
V517A^CD
  affinity compared to wild-type USP7: remain essentially unchanged
V517I^CD
  affinity compared to wild-type USP7: remain essentially unchanged
V517Y^CD
  affinity compared to wild-type USP7: decreases significantly
CHP-212 R(mix) cells
  cell-cycle distribution of resistant variants: not profoundly altered
[4]
  activation of apoptosis-related proteins (c-caspase-3, c-caspase-7, c-PARP): reduced activation
Capan-1.V517F.OE cells
  fold higher IC50: 48 fold
[5]
  response of other USP family members to FT671: resistant
[1]; resistant sublines vs parental CHP-212 cells
  fold reduction in sensitivity / higher IC50 than parental cells: 83–213 fold

## COc1ncnc(C2CC2)c1-c1ncc2cnn(Cc3ccc(-c4nc(C(F)(F)F)cn4C(C)C)cc3)c2n1 [KSQ4279]
[1]
  sensitivity of the resistant cells to other agents: maintained sensitivity

## NS(=O)(=O)OC[C@@H]1C[C@@H](n2ccc3c(N[C@H]4CCc5ccccc54)ncnc32)C[C@@H]1O [MLN4924]
[1]
  sensitivity of the resistant cells to other agents: maintained sensitivity

## CC(=O)O[C@H]1C(=O)[C@@]2(C)[C@H]([C@H](OC(=O)c3ccccc3)[C@]3(O)C[C@H](OC(=O)[C@H](O)[C@@H](NC(=O)c4ccccc4)c4ccccc4)C(C)=C1C3(C)C)[C@]1(OC(C)=O)CO[C@@H]1C[C@@H]2O [Taxol]
[1]
  sensitivity of the resistant cells to other agents: maintained sensitivity

## CC[C@]1(O)C[C@H]2CN(CCc3c([nH]c4ccccc34)[C@@](C(=O)OC)(c3cc4c(cc3OC)N(C=O)[C@H]3[C@@](O)(C(=O)OC)[C@H](OC(C)=O)[C@]5(CC)C=CCN6CC[C@]43[C@@H]65)C2)C1 [VCR]
[1]
  sensitivity of the resistant cells to other agents: maintained sensitivity

## CC(C)C[C@H](NC(=O)[C@H](Cc1ccccc1)NC(=O)c1cnccn1)B(O)O [bortezomib]
[1]
  sensitivity of the resistant cells to other agents: maintained sensitivity
